Published values pooled from the literature.
Lines come from different studies, so protocols differ. pIC50: −log10 of the molar value. Values after ≈ are worked out from the molar mass of the structure shown.
Effect on: microbial growth

SMILES | organism | test | system | conditions | measurement | value
CC[C@H](C)C[C@H](C)CCCCCCCCC(=O)N[C@H]1C[C@@H](O)[C@@H](NCCN)NC(=O)[C@@H]2[C@@H](O)CCN2C(=O)[C@H]([C@H](O)CCN)NC(=O)[C@H]([C@H](O)[C@@H](O)c2ccc(O)cc2)NC(=O)[C@@H]2C[C@@H](O)CN2C(=O)[C@H]([C@@H](C)O)NC1=O | Nakaseomyces glabratus | broth dilution | MY1381 |  | MIC | 0.25 µg/mL
CCCCCCCC/C=C\CCCCCCCCNC(=O)CP(=O)(O)O | Bacillus subtilis |  | ATCC23857 |  | MIC | 200 µg/mL
CC(C)CCCCCCCCCCCCCCc1cc(O)cc(O)c1 | Bacillus subtilis |  |  |  | pIC50 | 4.99
CCC[C@H]1CN(c2cccc(OC(F)(F)F)c2)C(=O)CN1Cc1cncn1Cc1ccc(Br)cc1 | Cryptococcus neoformans | broth dilution |  |  | MIC | 3 to 6 µM
CCCCCCCCCCCCCCCCCCCCc1cc(O)cc(O)c1 | Bacillus subtilis |  |  |  | pIC50 | < 3.70
CCCSc1ccc2nc(NC(=O)OC)[nH]c2c1 | Cryptococcus neoformans | broth dilution |  | 72 h, clinical isolate | pIC50 | 5.90
CCCCCC/C=C\CCCCCCCCCC(=O)CP(=O)(O)O | Bacillus subtilis |  | ATCC23857 |  | MIC | 25 µg/mL
CC(C)C(C)CCCCCCCCCCCc1cc(O)cc(O)c1 (stereo not drawn) | Bacillus subtilis |  |  |  | pIC50 | 4.94
C[C@@H]1[C@H](O)[C@@H](C)/C=C/C=C/C=C/C=C/C=C/C=C/C=C/[C@H](O[C@@H]2O[C@H](C)[C@@H](O)[C@H](N)[C@@H]2O)C[C@@H]2O[C@](O)(C[C@@H](O)C[C@@H](O)[C@H](O)CC[C@@H](O)C[C@@H](O)CC(=O)O[C@H]1C)C[C@H](O)[C@H]2C(=O)O | Cryptococcus neoformans |  | ATCC90113 |  | MIC | 1.25 µg/mL
O=C(CCCCC1CCCCC1)CP(=O)(O)O | Bacillus subtilis |  | ATCC23857 |  | MIC | 25 µg/mL
O=C(NN=Cc1ccc(O)c(Br)c1)c1cccc(Br)c1 | Cryptococcus neoformans | broth dilution |  |  | MIC | 0.3 µg/mL
CCCCCC/C=C\CCCCCCCCCC(=O)NP(=O)(O)O | Bacillus subtilis |  | ATCC23857 |  | MIC | 100 µg/mL
CCCCCOc1ccc(-c2cc(-c3ccc(C(=O)N[C@H]4C[C@@H](O)[C@@H](O)NC(=O)[C@@H]5[C@@H](O)[C@@H](C)CN5C(=O)[C@H]([C@H](O)CC(N)=O)NC(=O)[C@H]([C@H](O)[C@@H](O)c5ccc(O)c(OS(=O)(=O)O)c5)NC(=O)[C@@H]5C[C@@H](O)CN5C(=O)[C@H]([C@@H](C)O)NC4=O)cc3)no2)cc1 | Nakaseomyces glabratus |  |  |  | MIC50 | 0.06 µg/mL (≈ 0.0472 µM)
CCCC(=O)CP(=O)(O)O | Bacillus subtilis |  | ATCC23857 |  | MIC | > 200 µg/mL
CC1(C)S[C@@H]2[C@H](NC(=O)[C@H](N)c3ccccc3)C(=O)N2[C@H]1C(=O)O | Proteus vulgaris | well diffusion | ATCC13315 | 60000 µg/mL | inhibition zone | 25 mm
